In ChEMBL document CHEMBL2069239, “High DNA affinity of a series of peptide linked diaromatic guanidinium-like derivatives” (J Med Chem, 2012):
The source made the active and inactive calls. The rule behind the calls is not given here.

Columns and labels:
[1] = test system: Nucleic Acid; assay: Binding affinity to AATT DNA by SPR analysis; format: nucleic-acid assay
How it was run: (§1)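 Biosensor analysis against three immobilized DNA hairpin duplexes in degassed MES buffer (10 mM MES, 1 mM EDTA, 92 mM NaCl, 0.0005% v/v P20, pH 6.25) at 25 °C. A ligand concentration series was injected at 20 μL/min for 5 min, then dissociated for 5 min, with NaCl/NaOH regeneration. K was fitted from steady-state RU versus free ligand using a two-site binding equation.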

[2] = test system: Nucleic Acid; assay: Binding affinity to (GC)4 DNA by SPR analysis; format: nucleic-acid assay; how it was run: as §1
[3] = test system: Nucleic Acid; assay: Binding affinity to (AT)4 DNA by SPR analysis; format: nucleic-acid assay; how it was run: as §1
[4] = test system: Nucleic Acid; assay: Binding affinity to Salmon sperm DNA in phosphate buffer assessed as change in melting temperature by thermal denaturation assay; format: nucleic-acid assay; conditions: Salmonidae
How it was run: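 UV melting of salmon sperm DNA (150 μM base) with compound (15 μM), giving a compound:base ratio of 0.1, in 10 mM sodium phosphate buffer at pH 7. Absorbance at 260 nm was followed from 20 to 90 °C at 1 °C/min, collecting five points per °C, in a 1 cm quartz cell.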

[5] = test system: Nucleic Acid; assay: Binding affinity to poly(dA.dT)2 DNA assessed as large induced CD signal at 0.5 mM by circular dichroism study; format: nucleic-acid assay
[6] = test system: Nucleic Acid; assay: Binding affinity to poly(dA.dT)2 DNA in phosphate buffer by ITC analysis; format: nucleic-acid assay
How it was run: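 Calorimetric titration at 25 °C of 2.48 mM compound in 10 mM phosphate buffer into poly(dA·dT)2 in the cell (2 mM). There were 29 injections, spaced 300 s apart. Heat per injection was obtained by integrating the power peak area over time.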

[7] = test system: Nucleic Acid; assay: Binding affinity to DNA assessed as large induced CD signal at 0.5 mM by circular dichroism study; format: nucleic-acid assay
[8] = test system: Nucleic Acid; assay: Binding affinity to poly(dA.dT)2 DNA in phosphate buffer assessed as change in melting temperature by thermal denaturation assay
[9] = test system: Nucleic Acid; assay: Binding affinity to poly(dA).poly(dT) DNA in MES buffer assessed as change in melting temperature by thermal denaturation assay; format: nucleic-acid assay

In the case of N=C(N)Nc1ccc(Nc2ccc(N=C3NCCN3)cc2)cc1, the K [1] is reported as 6.4 ×10⁵ /M and the K [2] is reported as less than 1 ×10⁵ /M.
Molecule Nc1ccc2cc3ccc(N)cc3nc2c1 has a K [1] of 5.7 ×10⁵ /M, a K [3] of 12.2 ×10⁵ /M and a K [2] of 6.5 ×10⁵ /M.
In the case of O=C(Nc1ccc(NC2=NCCN2)cc1)c1ccc(NC2=NCCN2)cc1, the ΔTm [4] is reported as 12.5 °C, the K [1] is reported as 93.7 ×10⁵ /M and the K [3] is reported as 47.7 ×10⁵ /M. The K [2] was less than 1 ×10⁵ /M, the Activity [5] was “Active” and the K [6] was 4.9 ×10⁵ /M. The Activity [7] was “Active” and the ΔTm [8] was 29 °C.
With N=C(N)Nc1ccc(NC(=O)c2ccc(NC3=NCCN3)cc2)cc1 the ΔTm [4] was 10 °C, the Activity [5] was “Active” and the K [6] was 1.54 ×10⁵ /M. For the same molecule, the Activity [7] was “Active” and the ΔTm [8] was 26.1 °C.
With N=C(N)Nc1ccc(NC(=O)c2ccc(NC(=N)N)cc2)cc1 the ΔTm [4] was 11 °C, the K [1] was 71 ×10⁵ /M and the K [3] was 18 ×10⁵ /M. The K [2] was less than 1 ×10⁵ /M, the Activity [5] was “Active” and the Activity [7] was “Active”. The ΔTm [8] was 20 °C.
N=C(N)Nc1ccc(NC(=O)c2ccc(N)cc2)cc1 was tested, and the ΔTm [4] was 1 °C, the Activity [9] was “inactive” and the Activity [8] was “inactive”.
Nc1ccc(C(=O)Nc2ccc(NC3=NCCN3)cc2)cc1 was tested, and the ΔTm [4] was 2 °C, the Activity [9] was “inactive” and the Activity [8] was “inactive”.
In the case of N=C(N)Nc1ccc(C(=O)c2ccc(N=C3NCCN3)cc2)cc1, the K [1] is reported as 2.7 ×10⁵ /M.
